High-throughput results (PubChem BioAssay)
HUVEC prolif 384: human endothelial cell proliferation inhibition; HUVEC proliferation, CellTiter-Glo luminescence, 72 h; hits give low values; viability, % at 10 µM (by protocol); hit rate 1.1% among 86,000; AID 648;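 active means viability at or below 30%; inactive means viability above 30%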;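 further: 100% = median luminescence of DMSO-only cell control wells on each plate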
bCat KO growth: beta-catenin-lacking colon tumor cell growth suppression; HCT116 beta-catenin knockout viability, CellTiter-Glo, 60 h; hits give low values; viability, % at 10 µM; hit rate 1.5% among 140,000;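 active means viability at or under a set limit, the compound median less 4 SD, cut at about 6% in these data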;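 further: 0% = Hyamine 1622 control at 20 µM and 100% = untreated cell control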
HCT116 PTEN-null: growth suppressors of cells with PTEN tumor suppressor deletion; HCT116 PTEN-null viability, CellTiter-Glo, 60 h; hits give low values; viability, % at 10 µM; hit rate 1.2% among 140,000; AID 827;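 active means viability at or below a set limit, 4 SD under the median of all tested compounds, cut at about 3.7% in these data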;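 further: PTEN knockout HCT116 line with beta catenin targeted HCT116 as companion control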
Fibroblast inh: blocks proliferation of human lung fibroblasts; hit rate 1.1% among 85,000; AID 719; LL 47 human lung fibroblast viability, ATP luminescence; hits give low values; viability, % at 10 µM;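 active means viability at or below 50% in the single dose screen; inactive means viability above 50%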;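 further: compound exposure lasted 72 h before the ATP readout; 100% = median luminescence of untreated cell-only wells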
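Benchmarks: Cell-only wells, no compound | Test system: LL 47 human lung fibroblasts, passage 12 or lower | Input: 1,150 cells/well | Measured by: CellTiter-Glo luminescence measuring cellular ATP | Medium: IMEM, 15% FBS supplement | Schedule: Overnight attachment after seeding, then 72 h compound exposure at 37 °C | Doses: Compound addition at 0.1% DMSO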
H69AR growth 86K: growth inhibitors of human H69AR lung tumor cells. H69AR lung tumor viability, ATP luminescence, 72 h; hits give low values. viability, % at 10 µM. hit rate 6% among 85,000;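 active means viability at or below 40%; inactive means viability above 40%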;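 further: multidrug resistant small cell line overexpressing MRP-1 efflux transporter; 100% = mean luminescence of untreated control wells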
Active calls of the source: *. Many of the other results were omitted from the sample, so hits are more common in it than they were.

`Cc1ccc(-n2nnnc2CSc2nnc(-c3ccc(O)cc3)o2)cc1` gave bCat KO growth 85.8 and HCT116 PTEN-null 88.9.
Screening C/C(=N\NC(=O)Cc1cccc2ccccc12)c1ccncc1 returned bCat KO growth 91.5 and HCT116 PTEN-null 86.6.
Cc1sc2nc(CSc3nc4ccccc4c(=O)n3CCCN3CCOCC3)[nH]c(=O)c2c1C was read as HUVEC prolif 384 60.3, bCat KO growth 41.7, HCT116 PTEN-null 31.9, Fibroblast inh 86.4 and H69AR growth 86K 9.8*.
CCC(=O)Nc1ccc(C(=O)NNC(=O)Cc2ccccc2)cc1 was read as bCat KO growth 99.7 and HCT116 PTEN-null 99.5.
Screening Cn1nc(-c2ccccc2)c(-c2nc(-c3cccc(Cl)c3)no2)c1Cl returned HUVEC prolif 384 80.6, bCat KO growth 82.1, HCT116 PTEN-null 64.3, Fibroblast inh 93.0 and H69AR growth 86K 52.7.
Cc1ccc2cc(CN(Cc3ccco3)C(=O)c3cccs3)c(=O)[nH]c2c1 was read as HUVEC prolif 384 61.2, bCat KO growth 11.8, HCT116 PTEN-null 13.1, Fibroblast inh 54.0 and H69AR growth 86K 21.0*.
Screening O=C1C2CSCN2C(=O)CN1CCCN1CCN(C(c2ccccc2)c2ccccc2)CC1 (stereo unspecified) returned bCat KO growth 92.2 and HCT116 PTEN-null 97.7.
`CCOc1ccc(S(=O)(=O)N(C)c2ccc(OCC(=O)Nc3nc(-c4cc(OC)ccc4OC)cs3)cc2)cc1` gave bCat KO growth 96.8 and HCT116 PTEN-null 90.0.
Screening Cc1cc(C)nc(-n2nc(C)cc2NC(=O)CN2CCC(C)CC2)n1 returned HUVEC prolif 384 112.0, bCat KO growth 80.9, HCT116 PTEN-null 94.2, Fibroblast inh 92.1 and H69AR growth 86K 9.5*.
`CCOc1cccc2cc(-c3csc(NC(=O)CCC(=O)N4CCC(C)CC4)n3)c(=O)oc12` gave HUVEC prolif 384 28.0*, bCat KO growth 72.8, HCT116 PTEN-null 79.3, Fibroblast inh 21.6* and H69AR growth 86K 17.6*.
`COc1ccc(N2C(=O)CC(Sc3nc(C)c4c(n3)CCCC4)C2=O)cc1` (stereo unspecified) gave HUVEC prolif 384 60.1, bCat KO growth 106.2, HCT116 PTEN-null 100.4, Fibroblast inh 81.0 and H69AR growth 86K 24.8*.
For CCOC(=O)c1sc2nc(C)cc(C)c2c1N the results were HUVEC prolif 384 99.4, bCat KO growth 66.8, HCT116 PTEN-null 85.1, Fibroblast inh 102.4 and H69AR growth 86K 101.8.
Cn1c(-c2c(N)n(CCCc3ccccc3)c3nc4ccccc4nc23)nc2ccccc21 was read as HUVEC prolif 384 72.7, bCat KO growth 52.6, HCT116 PTEN-null 42.7, Fibroblast inh 91.5 and H69AR growth 86K 23.4*.
CC(C)OC(=O)c1c2nc3ccccc3nc2n2c1[nH]c(=O)c1ccccc12 was read as HUVEC prolif 384 64.6, bCat KO growth 23.9, HCT116 PTEN-null 31.5, Fibroblast inh 63.1 and H69AR growth 86K 33.1*.
`O=C(/C=C/c1ccc(Cl)cc1)NCCN1CCOCC1` gave bCat KO growth 101.9 and HCT116 PTEN-null 91.8.
For O=c1cc(C(Cl)(Cl)Cl)oc2c1ccc1ccccc12 the results were bCat KO growth 2.5* and HCT116 PTEN-null 2.6*.
`O=C(C1CCCO1)N1CCN(C(=S)Nc2ccccc2F)CC1` (stereo unspecified) gave bCat KO growth 88.4 and HCT116 PTEN-null 101.1.
`CCOC(=O)COc1ccc(S(=O)(=O)Nc2ccc3c(c2)OCO3)cc1` gave HUVEC prolif 384 40.6, bCat KO growth 112.4, HCT116 PTEN-null 99.0, Fibroblast inh 63.1 and H69AR growth 86K 99.6.
`COc1cc(C2Nc3ccc4ncccc4c3C3=C2C(=O)CCC3)ccc1O` (stereo unspecified) gave HUVEC prolif 384 64.2, bCat KO growth 24.8, HCT116 PTEN-null 27.1, Fibroblast inh 69.7 and H69AR growth 86K 28.5*.
`O=C(CN1CCCN(S(=O)(=O)c2ccc(Br)cc2)CC1)Nc1ccc2cn[nH]c2c1` gave HUVEC prolif 384 101.4, Fibroblast inh 103.4 and H69AR growth 86K 2.1*.
`C=CCN(CC=C)c1cnn(-c2nc3ccccc3[nH]2)c(=O)c1Cl` gave bCat KO growth 94.2 and HCT116 PTEN-null 87.1.
Cc1ccc(-c2nnc(Oc3ccc(NC(=O)c4ccccc4)cc3)c3ccccc23)cc1 was read as bCat KO growth 39.9 and HCT116 PTEN-null 51.3.
Screening O=C(Nc1ccccc1Cl)NC1(C(=O)N2CCCCC2)CCCCC1 returned HUVEC prolif 384 96.2, bCat KO growth 85.0, HCT116 PTEN-null 101.2, Fibroblast inh 95.7 and H69AR growth 86K 94.9.
